Rows were chosen to be rich in hits. Some 0.79% of all compounds tested hit in one or more screens of this group.
Redox H2O2 prof: compounds producing H2O2 with reducing agent – biochemical, NIH compound library profiling, artefact control for MLSCN library redox annotation, primary screen | DTT-dependent redox cycling H2O2, phenol red/HRP absorbance; 100% = 100 µM peroxide control, 0% = buffer | activation, % at 10 µM | actives 0.03% (n = 200,000);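 active means activation of at least 50% relative to the plate's high and low controls in the primary single-dose screen; inactive means activation below 50%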;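 further: compound incubated with DTT at 0.8 mM final as the reducing agent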
TNAP act hiacc: increases human TNAP activity under high phosphate acceptor concentration; P05186; purified TNAP, CDP-star luminescence, 1 M DEA, 30 min; active compounds read high; 0 = EDTA background, 1 = DMSO-only activity; activation factor at 20 µM; 200,000 tested, under 10 active; AID 1136;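 active means activation factor at least 2 at 20 µM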
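Assay system: human TNAP; Input: enzyme diluted 1/800 final; Reagent: CDP-star luminogenic substrate at 100 µM final; Timing: 30 min, room temperature; Signal: luminescence; Evaluation: TNAP activation factor scaled between EDTA and DMSO control wells.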
p97 inhibitor: inhibitors of human p97 ATPase | P55072 | recombinant p97 ATPase, Kinase-Glo ATP luminescence, 3 h | inhibition, % at 8 µM | actives 0.42% (n = 220,000); in the data active means inhibition above about 15%;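 further: 0% = DMSO vehicle and 100% = wells lacking enzyme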
Target sequence (P55072 whole entry, looked up): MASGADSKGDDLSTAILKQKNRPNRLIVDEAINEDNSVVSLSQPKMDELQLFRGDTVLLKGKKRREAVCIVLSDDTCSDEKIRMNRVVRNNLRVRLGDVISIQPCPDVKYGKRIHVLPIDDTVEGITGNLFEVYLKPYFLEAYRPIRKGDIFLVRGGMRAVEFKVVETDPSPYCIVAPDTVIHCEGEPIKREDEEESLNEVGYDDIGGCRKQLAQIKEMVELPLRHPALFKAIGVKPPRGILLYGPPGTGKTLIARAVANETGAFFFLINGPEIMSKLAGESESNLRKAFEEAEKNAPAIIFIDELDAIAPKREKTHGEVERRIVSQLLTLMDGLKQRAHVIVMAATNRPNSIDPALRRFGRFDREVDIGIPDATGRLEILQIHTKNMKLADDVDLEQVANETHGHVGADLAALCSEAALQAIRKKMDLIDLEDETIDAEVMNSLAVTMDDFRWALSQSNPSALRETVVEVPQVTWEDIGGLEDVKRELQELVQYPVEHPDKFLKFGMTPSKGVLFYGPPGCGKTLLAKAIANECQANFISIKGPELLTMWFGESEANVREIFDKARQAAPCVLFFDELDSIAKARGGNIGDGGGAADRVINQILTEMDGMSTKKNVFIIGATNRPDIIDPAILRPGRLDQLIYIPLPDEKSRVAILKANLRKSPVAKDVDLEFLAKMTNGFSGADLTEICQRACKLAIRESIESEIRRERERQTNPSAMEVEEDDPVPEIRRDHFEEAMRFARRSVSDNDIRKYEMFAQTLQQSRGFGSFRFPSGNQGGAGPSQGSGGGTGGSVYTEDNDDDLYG
TNAP inh hi DEA: inhibitors of human TNAP at high phosphate acceptor concentration; AID 1135; inhibition, % at 20 µM; actives 0.03% (n = 200,000); purified TNAP, CDP-star luminescence, 1 M DEA; P05186;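 active means over 50% inhibition of tissue-nonspecific alkaline phosphatase at 20 µM in the single-dose screen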;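 further: plate controls were DMSO wells for no effect and EDTA-quenched wells as full inhibition for full effect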
TNAP inh no acc: TNAP (human) inhibition, acceptor-free conditions. actives 0.26% (n = 200,000). purified TNAP, CDP-star luminescence, 30 min. P05186. AID 1012. inhibition, % at 20 µM;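 active means tissue-nonspecific alkaline phosphatase inhibition above about 50% at 20 µM in the single-dose screen, limit read from the data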;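 further: 0% = DMSO negative control and 100% = EDTA positive control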
G6PDH counter: inhibits Leuconostoc G6PDH, flagging false hits in G6PDH-based assays. Purified L. mesenteroides G6PDH, diaphorase/resazurin coupled fluorescence, 45 min. actives 0.12% (n = 200,000). inhibition, % at 5 µM; in the data active means inhibition above about 50%
p97 confirm: confirmation of human p97 ATPase inhibitors | inhibition, % at 8 µM | shares compounds with p97 inhibitor | recombinant p97 ATPase, Kinase-Glo ATP luminescence | actives 44% (n = 760);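 active means percent inhibition of p97 ATPase above a set limit, the primary screen's mean plus 3 SD, cut at about 15% in these data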;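 further: 0% = DMSO wells and 100% = wells lacking p97 protein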
Numbers without * were called inactive; ! = a repeat was not active.

How did O=C1S/C(=C\C=C\c2ccco2)C(=O)N1c1ccc(O)cc1 do in these assays?
Redox H2O2 prof: 1; TNAP act hiacc: 0.9; p97 inhibitor: 43*; TNAP inh hi DEA: 15; TNAP inh no acc: 3; G6PDH counter: -9; p97 confirm: 11

What do the screens show for `O=c1cc(CN2CCCCCC2)nc2sccn12`?
Redox H2O2 prof: -1; TNAP act hiacc: 0.9; p97 inhibitor: 4; TNAP inh hi DEA: 7; TNAP inh no acc: 4; G6PDH counter: -4

Results for CCn1nc([N+](=O)[O-])c(C(C#N)c2nc3ccccc3n2C)c(Cl)c1=O (stereo not drawn) ?
Redox H2O2 prof: 0; TNAP act hiacc: 0.8; p97 inhibitor: 5; TNAP inh hi DEA: 17; TNAP inh no acc: 18; G6PDH counter: 0

How did Brc1ccc2[nH]c3nc(SCCN4CCOCC4)nnc3c2c1 do in these assays?
Redox H2O2 prof: 0; TNAP act hiacc: 1; p97 inhibitor: 17*!; TNAP inh hi DEA: 2; TNAP inh no acc: -5; G6PDH counter: 2; p97 confirm: 7

What do the screens show for `Cc1ccc(C(=O)N/N=C/c2ccc3c(c2)OCO3)o1`?
Redox H2O2 prof: 0; TNAP act hiacc: 1; p97 inhibitor: -8; TNAP inh hi DEA: -2; TNAP inh no acc: -6; G6PDH counter: 6

What do the screens show for `CCSc1n[nH]c(=S)s1`?
Redox H2O2 prof: 0; TNAP act hiacc: 1.1; p97 inhibitor: 5; TNAP inh hi DEA: -6; TNAP inh no acc: -14; G6PDH counter: 15

What do the screens show for `CC(=O)Nc1cccc(-c2nc3ccc(NC(C)=O)cc3s2)c1`?
Redox H2O2 prof: 0; TNAP act hiacc: 1; p97 inhibitor: 16*; TNAP inh hi DEA: 2; TNAP inh no acc: 0; G6PDH counter: 15; p97 confirm: 8

Results for COc1ccc2nc3ccccc3nc2c1N ?
p97 inhibitor: 26*; p97 confirm: 3

Results for COCCCNc1nc2nonc2nc1N1CCN2CCCC2C1 (stereo not drawn) ?
p97 inhibitor: 16*; p97 confirm: 2

How did O=c1c2[nH]c3ccc(Br)cc3c2ncn1Cc1ccncc1 do in these assays?
p97 inhibitor: 9

Results for COc1cccc(OC)c1CN1CCCC(C(=O)c2ccccc2SC)C1 (stereo not drawn) ?
Redox H2O2 prof: 0; TNAP act hiacc: 1; p97 inhibitor: -2; TNAP inh hi DEA: -4; TNAP inh no acc: -4; G6PDH counter: 5

What do the screens show for `Nc1c(C(=O)O)sc2nc(-c3ccccc3)cc(-c3ccccc3)c12`?
p97 inhibitor: 23*; p97 confirm: 7

Results for O=C(NC(=C(Cl)Cl)S(=O)(=O)c1ccc(Cl)cc1)c1ccccc1 ?
p97 inhibitor: 25*; p97 confirm: 27*

What do the screens show for `CN(C)/C=C/c1c([N+](=O)[O-])c2ccc(O)cc2n1-c1ccccc1`?
p97 inhibitor: 26*; p97 confirm: 12

How did COc1ccccc1CNC(=O)C(C)Sc1ccsc1[N+](=O)[O-] (stereo not drawn) do in these assays?
Redox H2O2 prof: 1; TNAP act hiacc: 1.1; p97 inhibitor: 20*; TNAP inh hi DEA: -5; TNAP inh no acc: -12; G6PDH counter: 0; p97 confirm: 8

How did CCc1nnc(NS(=O)(=O)c2ccc(NC(=S)NC(=O)c3ccccc3)cc2)s1 do in these assays?
Redox H2O2 prof: 0; TNAP act hiacc: 1; p97 inhibitor: 0; TNAP inh hi DEA: -3; TNAP inh no acc: 22; G6PDH counter: -25

How did CCOC(=O)c1sc(NC(=O)c2ccccc2)cc1C do in these assays?
Redox H2O2 prof: 0; TNAP act hiacc: 1; p97 inhibitor: -1; TNAP inh hi DEA: 1; TNAP inh no acc: -10; G6PDH counter: -1

What do the screens show for `CN1CCCC(OC(=O)c2cccc(Cl)c2)C1` (stereo not drawn)?
p97 inhibitor: -6

What do the screens show for `Cc1[nH]c2ccccc2c1C(=O)COC(=O)c1ccc([N+](=O)[O-])s1`?
Redox H2O2 prof: 1; TNAP act hiacc: 1; p97 inhibitor: 39*; TNAP inh hi DEA: -3; TNAP inh no acc: -1; G6PDH counter: 18; p97 confirm: 31*

What do the screens show for `CCc1ccccc1NC(=O)CN(C)C(=O)CSc1nn(-c2ccc(F)cc2)c(=S)s1`?
Redox H2O2 prof: 1; TNAP act hiacc: 1; p97 inhibitor: -3; TNAP inh hi DEA: 0; TNAP inh no acc: -7; G6PDH counter: 15

How did COC(=O)c1cc(NC(=O)c2ccccc2)c(=O)oc1C/C=N\OCc1ccc(Cl)cc1Cl do in these assays?
Redox H2O2 prof: 0; TNAP act hiacc: 1.1; p97 inhibitor: 0; TNAP inh hi DEA: -6; TNAP inh no acc: -2; G6PDH counter: 7

Results for CCNC(=O)Oc1ccc[nH]c1=O ?
p97 inhibitor: 17*; p97 confirm: 5

Results for Cc1ccc(-c2nc3c(c(=O)c4ccccc4n3C)c(=O)n2Cc2ccco2)cc1 ?
p97 inhibitor: 48*; p97 confirm: 17*

How did CC(C)C(=O)Nc1ccc(S(=O)(=O)Nc2ccccn2)cc1 do in these assays?
Redox H2O2 prof: -1; TNAP act hiacc: 1; p97 inhibitor: 9; TNAP inh hi DEA: -3; TNAP inh no acc: -12; G6PDH counter: 7

How did N=C1/C(=C/c2coc3ccccc3c2=O)C(=O)N=C2SC(c3ccco3)=NN12 do in these assays?
p97 inhibitor: 16*; p97 confirm: 19*

What do the screens show for `CCOc1ccccc1CN1C(=O)c2ccccc2C1C(=O)NC(C)CC` (stereo not drawn)?
Redox H2O2 prof: 0; TNAP act hiacc: 1; p97 inhibitor: 19*; TNAP inh hi DEA: -4; TNAP inh no acc: -10; G6PDH counter: 1; p97 confirm: 9

Results for Cc1onc(-c2ccccc2)c1CNS(=O)(=O)c1ccccc1[N+](=O)[O-] ?
p97 inhibitor: 2

What do the screens show for `CCCn1nc([N+](=O)[O-])c(C(C#N)c2nc3ccccc3s2)c(Cl)c1=O` (stereo not drawn)?
Redox H2O2 prof: 0; TNAP act hiacc: 0.7; p97 inhibitor: 17*; TNAP inh hi DEA: 32; TNAP inh no acc: 32; G6PDH counter: 3; p97 confirm: 21*

What do the screens show for `O=C(O)c1cccc(CN2C(=O)SC(Nc3cccc4ccccc34)C2=O)c1` (stereo not drawn)?
Redox H2O2 prof: -9; TNAP act hiacc: 1; p97 inhibitor: 17*; TNAP inh hi DEA: -1; TNAP inh no acc: -14; G6PDH counter: 21; p97 confirm: 13

What do the screens show for `Cc1cccc(N=C2NC(=O)/C(=C/c3cccn3C)S2)c1C`?
p97 inhibitor: -5

High-throughput results (PubChem BioAssay)
